Compound activity from PubChem BioAssay.
Rows were chosen to be rich in hits. Some 1.7% of all compounds tested hit in one or more screens of this group.
Cneo AK release: causes C. neoformans cell lysis; 0.2% of 360,000 active; adenylate kinase release luminescence, 4 h; normalised: neutral wells 0, clomiphene wells 100; lysis activity, % at 15 µM;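 active = mean lysis activity across replicates of at least 80%, whatever share of replicates individually reach that level; inactive = mean lysis activity below 80%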
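Material – log-phase Cryptococcus neoformans yeast cells · Input – 5 × 10^6 yeast cells/mL · Medium – fresh YPD growth medium · Doses – single compound concentration per well · Timing – static 4 h at 37 °C with compound, 1 h detection · Detection – adenylate kinase release luminescence · Read-out – signal increase indicating cell lysis · Control set – Clomiphene as positive lysis control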
CFTR F508del cor: correctors of CFTR F508del function in bronchial epithelial cells | 0.36% of 350,000 active | activity (quench increase), % at 7.58 µM | CFBE cells, YFP halide quenching; stimulated with forskolin plus potentiator P3; % fluorescence drop versus neutral controls;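 active = mean added fluorescence quench of at least 8% versus neutral control, with both replicates also reaching 8%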;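 also: cells transiently co-express mutant CFTR-F508del with the halide-sensitive YFP; corrector assay measuring rescue of mutant channel to the surface after 24 h compound exposure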
CaV13 FRET inh: Disruptors of the CACNA1D IQ motif to Ca2+-dependent inactivation inhibitor domain association, primary screening, Förster resonance energy transfer in intact living …; 0.098% of 340,000 active; inhibition, % at 12.3 µM; HEK cells, CFP/YFP FRET ICDI-IQ, plate reader, 10 min; percent FRET-ratio fall versus neutral wells; AID 743397;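 active = mean replicate inhibition of at least 30% and at least 1% of replicates passing that level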;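 also: 0% = median of the neutral control wells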
Ecoli rRNA inh: inhibitors of bacterial rRNA selective over humanized ribosomes. E. coli WT GFP vs humanized-ribosome RFP mutants, fluorescence, 24 h; stronger effect = lower value; DMSO median 0, no signal -100. GFP signal change (wild-type ribosome), % (no concentration beside the values). 1.6% of 350,000 active. AID 720706;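 active = significant combined selectivity score with lowered wild-type GFP, culture density cut under 30%, mutant RFP and density less affected; inactive = any of these conditions unmet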
An asterisk follows results filed as active; nt = not tested or not shown; + = active, no number.

SMILES	Cneo AK release	CFTR F508del cor	CaV13 FRET inh	Ecoli rRNA inh
C[C@@H]1CCCCO[C@H](CN(C)C(=O)c2ccccc2)[C@@H](C)CN([C@@H](C)CO)C(=O)c2cc(NC(=O)C3CCCCC3)ccc2O1	0	1	nt	-2
COc1ccc(CCNC(=O)CSc2cn(Cc3cccc(C)c3)c3ccccc23)cc1OC	0	0	49*	-6
CC(=O)c1sc(NC(=O)c2ccccc2)nc1-c1ccccc1	nt	1	-2	-20*
COc1ccc(NC(=O)Nc2ccc3c(c2)CC(=O)N([C@@H](C)CO)C[C@@H](C)[C@@H](CN(C)C(=O)Nc2ccc4c(c2)OCO4)O3)cc1	-8	1	nt	2
Cc1nn(-c2ccccc2)c2nc(C(F)(F)F)[nH]c(=O)c12	nt	nt	-7	-15
CN(C)/C=C/C(=O)c1ccc(C(F)(F)F)cc1F	0	1	-1	15
COc1ccc(-c2nn(-c3ccccc3)cc2/C=N/O)cc1	3	-3	-3	-38*
CCC(c1ccccc1)C(CC)c1cc(O)c(O)c(O)c1 (stereo not drawn)	0	4	-5	-26*
Cc1ccc(S(=O)(=O)N[C@@H]2CC[C@@H](CCNC(=O)c3ccc4c(c3)OCO4)O[C@H]2CO)cc1	-6	-1	nt	-2
COc1ccc(CNC(=S)Nc2ccc(F)c(Cl)c2)cc1OC	nt	-1	-2	-27*
CCCN1CCN(C(=O)c2ccc(CS(=O)c3ccc(Cl)cc3)o2)CC1 (stereo not drawn)	2	0	-2	7
CCN(CC)S(=O)(=O)c1cccc(NC(=O)COc2ccc(F)cc2Br)c1	nt	0	-10	-27*
O=C(Nc1ccccc1F)N[C@@H]1CC[C@@H](CCNS(=O)(=O)c2ccc(F)cc2)O[C@@H]1CO	4	-1	nt	-4
C[C@H]1CN([C@@H](C)CO)C(=O)c2cc(NC(=O)Nc3ccc(F)cc3)ccc2O[C@@H]1CN(C)S(C)(=O)=O	100*	1	nt	1
CCCCC(NC(=O)COc1cc2c(c3oc(=O)cc(C)c13)CCC(C)(C)O2)C(=O)O (stereo not drawn)	1	0	-20	-14
C[C@@H]1CCCCO[C@@H](CN(C)Cc2ccc3c(c2)OCO3)[C@H](C)CN([C@H](C)CO)C(=O)c2cc(NC(=O)Nc3ccc(C(F)(F)F)cc3)ccc2O1	43	1	nt	6
Cc1cccn2c(=O)c3cc(C(=O)NCCc4ccccc4)c(=N)n(CCCn4ccnc4)c3nc12	0	nt	33*	nt
CCn1c2ccccc2c(=O)c2ccccc21	2	-2	+	-14
COc1cccc(NC(=O)CN(C)CC(=O)Nc2ccccc2-c2ccccc2)c1	-1	-2	1	-24*
COC(=O)c1c(C(=O)OC)c(-c2ccc(Cl)c(Cl)c2)n2c1CCC2	nt	-1	-8	-29*
C[C@@H]1CCCCO[C@H](CN(C)Cc2ccncc2)[C@@H](C)CN([C@@H](C)CO)C(=O)c2cc(NC(=O)CCCN(C)C)ccc2O1	nt	0	nt	7
Cc1ccc(-c2cc(=O)c3ccccc3[nH]2)cc1	2	2	-10	15
N#Cc1cc(Cl)c(N2CCOCC2)cc1C#N	-6	nt	nt	nt
O=C(N/N=C/c1cccnc1)c1ccc(CN2c3cccc4cccc(c34)S2(=O)=O)cc1	-1	-1	-5	-18*
CCCC(=O)Nc1nc(C)c(-c2csc(Nc3ccccc3OC)n2)s1	0	3	-5	-4
SMILES	Cneo AK release	CFTR F508del cor	CaV13 FRET inh	Ecoli rRNA inh
C[C@@H]1CN([C@@H](C)CO)S(=O)(=O)c2ccc(C3=CCCC3)cc2O[C@@H]1CN(C)Cc1ccccc1F	90*	2	nt	-2
Clc1ccc(-c2csc(N/N=C\c3cccnc3)n2)cc1	nt	nt	-15	-21*
Cc1noc(C)c1NC(=O)N(C)C[C@@H]1OCCCC[C@@H](C)Oc2ccc(NC(=O)Nc3ccc4c(c3)OCO4)cc2C(=O)N([C@H](C)CO)C[C@@H]1C	1	-3	nt	1
C[C@H](CO)N1C[C@H](C)[C@@H](CN(C)S(=O)(=O)c2ccc(Cl)cc2)Oc2ccc(N(C)C)cc2C1=O	nt	0	nt	-6
C[C@@H]1CN([C@H](C)CO)C(=O)c2cc(N(C)C)ccc2O[C@@H]1CN(C)Cc1ccc(C(=O)Nc2ccccc2N)cc1	1	9.2*	nt	nt
Clc1cccc(Cc2c(-c3cccc(Cl)c3)nc3ccc(Br)cn23)c1	0	-3	-6	-23*
CCN1C(=O)[C@H]2[C@@H](c3ccc(C)cc3)N3C(=O)N(c4ccc(C)cc4)C(=O)[C@@]3(Cc3ccc(Cl)cc3)[C@H]2C1=O	1	1	-11	-28*
COc1ccccc1C(=O)Nc1ccc(S(=O)(=O)N2CCCCC2c2cccnc2)cc1 (stereo not drawn)	nt	-1	-5	-22*
C[C@@H]1CCCCO[C@@H](CN(C)Cc2ccccc2)[C@H](C)CN([C@H](C)CO)C(=O)c2cc(NS(C)(=O)=O)ccc2O1	-3	2	nt	2
Cc1nc2sc(C(c3ccco3)N3CCN(c4cccc(Cl)c4)CC3)c(O)n2n1 (stereo not drawn)	1	nt	-6	-39*
CO[C@H]1CN(C)C(=O)c2cc(NC(C)=O)ccc2OC[C@H](C)N(C(=O)c2ccncc2)C[C@H]1C	-1	8.4*	nt	3
CCOC(=O)CCSc1nc(N2CCOCC2)c2c(c1C#N)CC(C)(C)OC2	nt	-3	-18	6
CCOC(=O)c1ccc(-n2c(N)c(C(=O)NCc3ccco3)sc2=S)cc1	-5	0	-8	-26*
Cc1cccc(NC(=S)NC2CC3C=CC2C3)c1 (stereo not drawn)	19	-2	-18	-21*
O=C(Nc1ccc(OCC(=O)N2CCC(Cc3ccccc3)CC2)cc1)c1ccco1	1	nt	-4	nt
C[C@@H]1CCCCO[C@H](CN(C)Cc2ccc3c(c2)OCO3)[C@@H](C)CN([C@@H](C)CO)C(=O)c2cc(NS(=O)(=O)c3ccccc3)ccc2O1	1	1	nt	4
Cc1cccc(S(=O)(=O)N2C[C@H]3[C@@H](c4ccccc42)[C@H](CO)N3CC2CCCC2)c1	40	14*	nt	-58
CO[C@@H]1CN(C)C(=O)c2ccc(NC(C)=O)cc2OC[C@H](C)N(C(=O)CC2CC2)C[C@@H]1C	-3	-1	nt	1
O=C(O)c1cccc(S(=O)(=O)N(Cc2ccccc2)c2ccccc2)c1	nt	-2	-6	-39
O=C(Cc1n[nH]c(=O)c2ccccc12)OCC(=O)N(Cc1ccccc1)Cc1ccccc1	1	-2	-9	-24*
C[C@@H]1CN([C@H](C)CO)S(=O)(=O)c2ccc(C3=CCCC3)cc2O[C@@H]1CN(C)C(=O)c1ccccc1	1	-3	nt	-6
c1ccc(-c2cn(-c3ccccc3)c3[n+]2CCS3)cc1	1	3	1	-10
C[C@H]1CN([C@@H](C)CO)C(=O)c2ccccc2-c2ccccc2CO[C@@H]1CN(C)S(C)(=O)=O	nt	nt	nt	2
O=C(c1cc(COc2c(F)cccc2F)on1)N1C[C@H]2CC[C@H]1C2	-2	0	-10	-20*
Cc1ccc2nc(N/C(=N/S(=O)(=O)c3cccs3)c3ccccc3Cl)sc2c1	-1	2	-1	-32*
